Measurements: the EternaBench riboswitch data

System: MS2 coat protein
Assay: apparent Kd, MS2 coat protein; higher = weaker binding; RNA-MaP array; FMN 200 µM where present
Outline: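 Green signal was scaled to red-channel RNA signal and control-cluster median Fmax, and the apparent Kd was taken as the median of filtered per-cluster binding-curve fits. The binding series used SNAP-549-labelled MS2 coat protein from 0.7 or 1.5 nM, doubling to 3 µM, on designs transcribed by stalled E. coli RNA polymerase on Illumina sequencing-chip clusters. Each series ran without and then with constant ligand in 100 mM Tris-HCl pH 7.5, 80 mM KCl, 4 mM MgCl2, BSA, DTT, yeast tRNA and Tween-20.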

[1] = designed as: OFF switch for flavin mononucleotide, no ligand
[2] = ligand present: flavin mononucleotide, designed as: OFF switch for flavin mononucleotide
[3] = designed as: ON switch for flavin mononucleotide, no ligand
[4] = ligand present: flavin mononucleotide, designed as: ON switch for flavin mononucleotide

Sequence	apparent Kd [1]	apparent Kd [2]	apparent Kd [3]	apparent Kd [4]
AGAUAACAUGAGGAUCACCCAUGUGAGGAUAUUUACUCAAGAGCUUCGGCUCUCAGGUGAAGAAGGCACAAUGA	55.9 nM	83.4 nM	–	–
CUGAUGUGAGGAUAUCAACGCCAUGUCUUUGACAUGGCGCAUGAGAAGGCACAUGAGGAUCACCCAUGUACUUC	23.3 nM	125 nM	–	–
ACGGCAGUCAGAGGAUAUGGUUACAUGAGGAUCACCCAUGUCAAGGGUCUAAUUAAGUAUAACUACUAGAAGGCUGAAGGCCUA	154 nM	113 nM	–	–
ACGAAAACACAAAUGUUCCACGGUGCAGAAGGGUCCCUCACAUGAGGAUCACCCAUGUAACUCGGACAGGAUAUGCUUUUGGGA	–	–	380 nM	11.4 nM
AGUAUGCACGCAGGAUAUACAUGAGGAUCACCCAUGUGGAACAGUGUAGUACUAGUUGAUCCUCAGUAGAAGGGCGGUCAAAUA	47.8 nM	42.7 nM	–	–
UCCCGAAGGCGGGCCGACCAUACAUGAGGAUCACCCAUGUCGAGAAGGUGCUCACGGGUGGGUGGCAAGGAUAUCGGGUCGGAU	–	–	93.8 nM	42.3 nM
AGAUGGUAGAGAGGAUAUCAUGUGCUGACAUGAGGAUCACCCAUGUAGGGACGUCAGUCCAAUUAUGAGAAGGCUCUACCAUCU	–	–	49.4 nM	40.2 nM
CAGUCUACAGGAUAUACAUGAGGAUCACCCAUGUGUAUCAACCUUCUGUGAUCCUCAUGUAGAAGGGUAGACUG	13.5 nM	10.9 nM	–	–
GUGCAUUACGAGAAGGCGUACUGGUGAAUAUAAAACGACAAAGGUACAUGAGGAUCACCCAUGUACGAGGAUAUCGAUUUGGCU	11 nM	39.7 nM	–	–
UGCUGGUGACAGCAUCCAUCAAAACAUGAGGAUCACCCAUGUAGAAGGCUGUACGGUUACCGUACAGAGGAUAUACAAUGAUGU	13.2 nM	23.6 nM	–	–
AAUAGGCUCGCGCAGGAUAUGGAUCAUUCCACAUGAGGAUCACCCAUGUUAAGGAGCCCUUGCAUCCAGAAGGGUGUUGGUCUUU	–	–	35.7 nM	13.1 nM
AUCCGGCGUGUAGGAUAUGGAAAAAAUUAGGAUCCAGAAGGACAUGAGGAUCACCCAUGUACAUGUAAACAGUCAUCACCGGAA	33.5 nM	51.7 nM	–	–
GUUCUGCCUCCUGCCGGAACAUGAGGAUCACCCAUGUUGCCUGAGGAUAUCCUAUGGCGUCCACAGGAGAAGGCAGGCAGCAUA	18.6 nM	19.6 nM	–	–
UAUUAGCUAGGAUAUACAUGAGGAUCACCCAUGUCACGGGUCCACUCGUCCUAUGCGUGUAGAAGGAGCGACCC	20.6 nM	22.4 nM	–	–
AGGUGACAUGAGGAUCACCCAUGUAAGGAUAUACGGUUAGUGGAGAGUUGGAAGAGAGGUAGAAGGUACGGAGC	288 nM	137 nM	–	–
UCGACGAAAGUCGAACGAUGUAGCAGAAGGACAUGAGGAUCACCCAUGUCAGCUGUAACAGCCAUGUAGGAUAUGCUACAUCGG	4.43 nM	5.37 nM	–	–
AUACAAAGCACAGGAUAUGGGAGUGAGAAUCAUGCUGCGAAUUGAUUCGGACCAGAAGGGUGCACAUGAGGAUCACCCAUGUAC	–	–	185 nM	77.6 nM
UUUACAUGAGGAUCACCCAUGUCUUGCAAGAUGAGUUCUGGUGAGGAUAUACAUGGUAAAGAACUGUAGAAGGCACUGGGUACA	–	–	432 nM	430 nM
AAACACAAACAUGAGGAUCACCCAUGUUAUGAAAAUAUUGGGAGAAGGGCGAUUGCAAAGCAAUCGCAGGAUAUUCGUAUUGUG	–	–	34.4 nM	12.2 nM
ACAUUGCGAGGAUAUACAUGAGGAUCACCCAUGUGGUAGUGGAUACGGUAGGGCUAGUGUAGAAGGUGUCAUGG	128 nM	103 nM	–	–
UCUGGUCGAGGAUAUGCAAUCGUGCUUCGGCACGUAAGAUCACAUGAGGAUCACCCAUGUAGAAGGCGACCAGA	22.3 nM	78.3 nM	–	–

Sequence	apparent Kd [1]	apparent Kd [2]	apparent Kd [3]	apparent Kd [4]
CUCGUGUCAGGAUAUCGAUGGCGCCUCCGGGCGCCCGAACGCGAGAAGGGACAUGAGGAUCACCCAUGUAAAAC	71.8 nM	159 nM	–	–
AAGAAGUGAGGAUAUACGCGAACAAAAAAAAAAAAGAAAGCGUAGAAGGCACAUGAGGAUCACCCAUGUCAAAA	26.1 nM	27.3 nM	–	–
UGUUGUAUUACAGGAUAUCUAAUAUUUUUAUUUAGAGAAGGGUAUUCACAUGAGGAUCACCCAUGUAUAUACGAGGAAGUUGUG	–	–	34.3 nM	38.1 nM
AAAAAAAAAGUCGAGGAUAUCCACAUGGCUACAUGAGGAUCACCCAUGUGAAGAAAAGCACAUGAGGAGAAGGCGACAAAAAAAAA	–	–	28.1 nM	13.7 nM
UGGUGCGAGCUAUCGCAUGACUGGGAGGAUAUGACAUGAGGAUCACCCAUGUGGGAUCUAAAUUGUCAGAAGGCUCGAUCUGGG	346 nM	102 nM	–	–
GCACAUUUGUAAGGAUAUACAACAUGAGGAUCACCCAUGUGAUUGAAUUUAGUAGAAGGUACAGAAAUGAGUAUCACUUUUGUA	–	–	16.8 nM	10.9 nM
AGCCGGGCCCAGAAGGUGCCAGCGAGAGCUGCACAUGAGGAUCACCCAUGUUGUCGGUGACGACGCAAGGAUAUGGGCCCGGCU	–	–	22.7 nM	7.17 nM
GUGCCUUAUGAGAAGGCGAUCAUGAAACAUGAUCGAGGAUAUCAUGAAAACAUGAGGAUCACCCAUGUAUGGGUAUUAUGGUAC	–	–	107 nM	27.8 nM
AAAUCCUACGAAGGAUAUACAAACAUGAGGAUCACCCAUGUGUCUUUCGUGUAACUGGAAUUCGGGUAGAAGGUCGUAGACAUA	17 nM	22.6 nM	–	–
CGCUACGUUUCGUAGCAGCUAGGUGAGGAUAUUCAAUUUUUCACAUGAGGAUCACCCAUGUAUGUGAAGAAGGCGCCUAGAAAA	–	–	11 nM	4.78 nM
CCCUCACAUGAGGAUCACCCAUGUUAGGAUAUCUACCAGGAGCUUUGAAUUGCCCAACGGAGAAGGAACGUGCA	16.9 nM	17.4 nM	–	–
AUGCCCUGAGGAUAUCUCAUCUCGCACAUGAGGAUCACCCAUGUUCUUCUCUGGGUUUCGAGAGAAGGCAGGCCUA	701 nM	366 nM	–	–
CCUCGACAUGAGGAUCACCCAUGUCAGGAUAUUGUGUUUCGGGUUUUUUACCUUUAGGCAAGAAGGGAUGUGUG	15.8 nM	22.4 nM	–	–
UUCCCAAGUGCAGGAUAUGCUUCACCGACCUCAGCAGAAGGGCACAUGAGGAUCACCCAUGUGGCAAAAGUACACAGCAAGCUG	7.74 nM	11 nM	–	–
AACUCACAUGAGGAUCACCCAUGUGAGGAUAUAUUAUUAUGGCUGUUAUGCUGUAGUGGUAGAAGGCGCGUGAU	33.2 nM	28.7 nM	–	–
GCUAGUAUUGCAGGAUAUUGAGAAUAAUUUUGGCAAGAAGGGCAUAACAUGAGGAUCACCCAUGUAUUCCUUAGUGAUACUAGC	6.58 nM	6.11 nM	–	–
CGUGUGUGAGGAUAUGACAAUGGUAUCUUCGGAUACCAUUGUCAGAAGGUACAUGAGGAUCACCCAUGUAGAUC	37.7 nM	70.3 nM	–	–
GGGCUCAUCGAGAAGGCCUCAACAUGAGGAUCACCCAUGUUGUAAUAUGGGAGGAUAUCGAUGAUACAGCUACGUUUCGUACCC	–	–	18 nM	6.25 nM
GAUAAGCUAGGAUAUACAUAUUAUUUAAUAUCCUCAUUAAUACAUGAGGAUCACCCAUGUAGAAGGAGCAAUAG	127 nM	272 nM	–	–
AGGUGACAUGAGGAUCACCCAUGUCAGGAUAUAUACACUGGCGACGUGACGUCGGCAGAUAGAAGGGACAAAGU	17.2 nM	20 nM	–	–
GAGGCACAUGAGGAUCACCCAUGUGGGUAGAACAUAGGAUAUCACCAACAAAUUACCCGGUGAGAAGGAUGAUGCC	–	–	234 nM	57.4 nM
